Legend:
Rattus norvegicus [1] = test: Drug metabolism in wild-type Sprague-Dawley rat assessed as metabolite to parent ratio treated with sulfasalazine at 20 mg/kg, po; type: ADME, organism-based; parameters: dose 20 mg/kg, route oral; conditions: in vivo
How it was run: (§1)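 Male Sprague-Dawley knockout or age/weight-matched wild-type rats with femoral artery and vein cannulas. Crossover design: day 0 i.v. bolus 5 mg/kg sulfasalazine in water at pH 9–10, then day 3 gavage 20 mg/kg in 0.5% carboxymethyl cellulose/PBS pH 7.4. Arterial plasma was sampled to 24 h. Sulfasalazine and sulfapyridine were measured by LC-MS/MS (1–5000 ng/ml). Parameters are noncompartmental; n = 4–8, mean ± S.D.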

Rattus norvegicus [2] = test: Drug metabolism in MDR1A knockout Sprague-Dawley rat assessed as metabolite to parent ratio treated with sulfasalazine at 20 mg/kg, po; type: ADME, organism-based; parameters: dose 20 mg/kg, route oral; conditions: in vivo; how it was run: as §1
Rattus norvegicus [3] = test: Drug metabolism in BCRP knockout Sprague-Dawley rat assessed as metabolite to parent ratio treated with sulfasalazine at 20 mg/kg, po; type: ADME, organism-based; parameters: dose 20 mg/kg, route oral; conditions: in vivo; how it was run: as §1
Rattus norvegicus [4] = test: Drug metabolism in MRP2 knockout Sprague-Dawley rat assessed as metabolite to parent ratio treated with sulfasalazine at 20 mg/kg, po; type: ADME, organism-based; parameters: dose 20 mg/kg, route oral; conditions: in vivo; how it was run: as §1
Rattus norvegicus [5] = test: AUC (infinity) in wild-type Sprague-Dawley rat treated with sulfasalazine at 20 mg/kg, po by LC-MS/MS analysis; type: ADME, organism-based, Plasma; parameters: time infinity, dose 20 mg/kg, route oral; conditions: in vivo; how it was run: as §1
Rattus norvegicus [6] = test: AUC (infinity) in MDR1A knockout Sprague-Dawley rat treated with sulfasalazine at 20 mg/kg, po by LC-MS/MS analysis; type: ADME, organism-based, Plasma; parameters: time infinity, dose 20 mg/kg, route oral; conditions: in vivo; how it was run: as §1
Rattus norvegicus [7] = test: AUC (infinity) in BCRP knockout Sprague-Dawley rat treated with sulfasalazine at 20 mg/kg, po by LC-MS/MS analysis; type: ADME, organism-based, Plasma; parameters: dose 20 mg/kg, route oral, time infinity; conditions: in vivo; how it was run: as §1
Rattus norvegicus [8] = test: AUC (infinity) in MRP2 knockout Sprague-Dawley rat treated with sulfasalazine at 20 mg/kg, po by LC-MS/MS analysis; type: ADME, organism-based, Plasma; parameters: dose 20 mg/kg, route oral, time infinity; conditions: in vivo; how it was run: as §1
Rattus norvegicus [9] = test: Cmax in wild-type Sprague-Dawley rat treated with sulfasalazine at 20 mg/kg, po by LC-MS/MS analysis; type: ADME, organism-based; parameters: dose 20 mg/kg, route oral; conditions: in vivo; how it was run: as §1
Rattus norvegicus [10] = test: Cmax in MDR1A knockout Sprague-Dawley rat treated with sulfasalazine at 20 mg/kg, po by LC-MS/MS analysis; type: ADME, organism-based; parameters: dose 20 mg/kg, route oral; conditions: in vivo; how it was run: as §1
Rattus norvegicus [11] = test: Cmax in BCRP knockout Sprague-Dawley rat treated with sulfasalazine at 20 mg/kg, po by LC-MS/MS analysis; type: ADME, organism-based; parameters: dose 20 mg/kg, route oral; conditions: in vivo; how it was run: as §1
Rattus norvegicus [12] = test: Cmax in MRP2 knockout Sprague-Dawley rat treated with sulfasalazine at 20 mg/kg, po by LC-MS/MS analysis; type: ADME, organism-based; parameters: dose 20 mg/kg, route oral; conditions: in vivo; how it was run: as §1
[13] = Tmax in wild-type Sprague-Dawley rat treated with sulfasalazine at 20 mg/kg, po by LC-MS/MS analysis; type: ADME, organism-based; parameters: dose 20 mg/kg, route oral; conditions: in vivo
How it was run: (§2)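 Male Sprague-Dawley knockout rats or wild-type rats matched for age and weight, with femoral artery and vein cannulas. Crossover design: sulfasalazine 5 mg/kg iv bolus (water, pH 9–10) on day 0, then 20 mg/kg oral gavage (0.5% carboxymethyl cellulose in PBS, pH 7.4) on day 3. Arterial plasma collected 0–24 h. Sulfasalazine and sulfapyridine measured by LC-MS/MS; noncompartmental parameters; mean ± S.D., n = 4 to 8.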

[14] = Tmax in MDR1A knockout Sprague-Dawley rat treated with sulfasalazine at 20 mg/kg, po by LC-MS/MS analysis; type: ADME, organism-based; parameters: dose 20 mg/kg, route oral; conditions: in vivo; how it was run: as §2
[15] = Tmax in BCRP knockout Sprague-Dawley rat treated with sulfasalazine at 20 mg/kg, po by LC-MS/MS analysis; type: ADME, organism-based; parameters: dose 20 mg/kg, route oral; conditions: in vivo; how it was run: as §2
[16] = Tmax in MRP2 knockout Sprague-Dawley rat treated with sulfasalazine at 20 mg/kg, po by LC-MS/MS analysis; type: ADME, organism-based; parameters: dose 20 mg/kg, route oral; conditions: in vivo; how it was run: as §2
[17] = Half life in wild-type Sprague-Dawley rat treated with sulfasalazine at 20 mg/kg, po by LC-MS/MS analysis; type: ADME, organism-based; parameters: dose 20 mg/kg, route oral; conditions: in vivo; how it was run: as §2
[18] = Half life in MDR1A knockout Sprague-Dawley rat treated with sulfasalazine at 20 mg/kg, po by LC-MS/MS analysis; type: ADME, organism-based; parameters: dose 20 mg/kg, route oral; conditions: in vivo; how it was run: as §2
[19] = Half life in BCRP knockout Sprague-Dawley rat treated with sulfasalazine at 20 mg/kg, po by LC-MS/MS analysis; type: ADME, organism-based; parameters: dose 20 mg/kg, route oral; conditions: in vivo; how it was run: as §2
[20] = Half life in MRP2 knockout Sprague-Dawley rat treated with sulfasalazine at 20 mg/kg, po by LC-MS/MS analysis; type: ADME, organism-based; parameters: dose 20 mg/kg, route oral; conditions: in vivo; how it was run: as §2
Rattus norvegicus [21] = test: Drug metabolism in wild-type Wistar rat assessed as metabolite to parent ratio treated with sulfasalazine at 20 mg/kg, po; type: ADME, organism-based; parameters: dose 20 mg/kg, route oral; conditions: in vivo
How it was run: (§3)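 Male Wistar wild-type or Mrp2-deficient TR⁻ rats with femoral artery and vein cannulas. Sulfasalazine was given as a 5 mg/kg i.v. bolus and as a 20 mg/kg oral dose. Arterial plasma was sampled to 24 h and analysed for parent and sulfapyridine by LC-MS/MS. Noncompartmental parameters; n = 3, mean ± S.D.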

Rattus norvegicus [22] = test: Drug metabolism in MRP2-deficient Wistar rat assessed as metabolite to parent ratio treated with sulfasalazine at 20 mg/kg, po; type: ADME, organism-based; parameters: dose 20 mg/kg, route oral; conditions: in vivo; how it was run: as §3
[23] = AUC (infinity) in wild-type Wistar rat at 20 mg/kg, po by LC-MS/MS analysis; type: ADME, organism-based; parameters: dose 20 mg/kg, route oral, time infinity; conditions: plasma; how it was run: as §3
[24] = AUC (infinity) in MRP2-deficient Wistar rat at 20 mg/kg, po by LC-MS/MS analysis; type: ADME, organism-based; parameters: time infinity, dose 20 mg/kg, route oral; conditions: plasma; how it was run: as §3
[25] = Cmax in wild-type Wistar rat at 20 mg/kg, po by LC-MS/MS analysis; type: ADME, organism-based; parameters: dose 20 mg/kg, route oral; conditions: in vivo; how it was run: as §3
[26] = Cmax in MRP2-deficient Wistar rat at 20 mg/kg, po by LC-MS/MS analysis; type: ADME, organism-based; parameters: dose 20 mg/kg, route oral; conditions: in vivo; how it was run: as §3
[27] = Tmax in wild-type Wistar rat at 20 mg/kg, po by LC-MS/MS analysis; type: ADME, organism-based; parameters: dose 20 mg/kg, route oral; conditions: in vivo
How it was run: (§4)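 Male Wistar wild-type rats and Mrp2-deficient TR⁻ rats with femoral artery and vein cannulas. Sulfasalazine given as an iv bolus (5 mg/kg, water at pH 9–10) and by oral gavage, each followed by arterial plasma sampling over 24 h. Sulfasalazine and sulfapyridine measured by LC-MS/MS; noncompartmental parameters; mean ± S.D., n = 3.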

[28] = Tmax in MRP2-deficient Wistar rat at 20 mg/kg, po by LC-MS/MS analysis; type: ADME, organism-based; parameters: dose 20 mg/kg, route oral; conditions: in vivo; how it was run: as §4
[29] = Half life in wild-type Wistar rat at 20 mg/kg, po by LC-MS/MS analysis; type: ADME, organism-based; parameters: dose 20 mg/kg, route oral; conditions: in vivo; how it was run: as §4
[30] = Half life in MRP2-deficient Wistar rat at 20 mg/kg, po by LC-MS/MS analysis; type: ADME, organism-based; parameters: dose 20 mg/kg, route oral; conditions: in vivo; how it was run: as §4

- Ratio (Rattus norvegicus [1]): 50
- Ratio (Rattus norvegicus [2]): 24
- Ratio (Rattus norvegicus [3]): 4.6
- Ratio (Rattus norvegicus [4]): 22
- AUC (Rattus norvegicus [5]): 21992 ng.Eq.hr/ml
- AUC (Rattus norvegicus [6]): 14985 ng.Eq.hr/ml
- AUC (Rattus norvegicus [7]): 14576 ng.Eq.hr/ml
- AUC (Rattus norvegicus [8]): 12675 ng.Eq.hr/ml
- Cmax (Rattus norvegicus [9]): 4764 ng.Eq/ml
- Cmax (Rattus norvegicus [10]): 2525 ng.Eq/ml
- Cmax (Rattus norvegicus [11]): 2843 ng.Eq/ml
- Cmax (Rattus norvegicus [12]): 2499 ng.Eq/ml
- Tmax [13]: 5 h
- Tmax [14]: 7 h
- Tmax [15]: 4 h
- Tmax [16]: 4.4 h
- half-life [17]: 138 min
- half-life [18]: 78 min
- half-life [19]: 102 min
- half-life [20]: 96 min
- Ratio (Rattus norvegicus [21]): 16
- Ratio (Rattus norvegicus [22]): 34
- AUC(0-inf) [23]: 29400 ng·h/mL
- AUC(0-inf) [24]: 15400 ng·h/mL
- Cmax [25]: 4320 ng/mL
- Cmax [26]: 3240 ng/mL
- Tmax [27]: 4 h
- Tmax [28]: 4 h
- half-life [29]: 138 min
- half-life [30]: 102 min
SMILES: Nc1ccc(S(=O)(=O)Nc2ccccn2)cc1 [SULFAPYRIDINE]

Reference: ChEMBL document CHEMBL3526049 (Drug Metab Dispos, 2012)
